TCR CD3 inh: inhibitors of human TCR-CD3 interaction, primary screen, biochemical, fluorescence, TAMRA-labeled TCR probe; 360,000 compounds, 0.37% hits; inhibition, % at 9.4 µM; AID 651800, 2012; T-cell receptor (TCR);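 note: recombinant mutant TCR 2C K166C tagged with TAMRA read by polarization; 0% = receptor in buffer alone and 100% = receptor with positive control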
SIAE primary: human SIAE inhibitors, primary screen, biochemical, fluorescence polarization, FP-Rh probe, 1536-well HTS; 370,000 compounds, 0.69% hits; SIAE FP-Rh probe binding; AID 1053197, 2014; inhibition, % at 9.66 µM;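 active = inhibition above a cutoff: mean of compounds within the control limits plus 3 SD of those, cut at about 17% in these data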;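 note: 0% = plate median of compound wells and 100% = probe without SIAE protein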
ABHD4 inh: ABHD4 inhibitors, primary screen, biochemical, fluorescence polarization, mouse; purified mABHD4, FP-Rh probe fluorescence polarization; 370,000 compounds, 0.54% hits; inhibition, % at 8.92 µM; (Lyso)-N-acylphosphatidylethanolamine lipase (Mus musculus), Q8VD66;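 active = inhibition exceeding the mean over every tested compound plus 3 SD, cut at about 30% in these data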;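 note: 0% = plate median of compound wells and 100% = S159A mutant with DMSO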
Target sequence (Q8VD66 whole entry, looked up): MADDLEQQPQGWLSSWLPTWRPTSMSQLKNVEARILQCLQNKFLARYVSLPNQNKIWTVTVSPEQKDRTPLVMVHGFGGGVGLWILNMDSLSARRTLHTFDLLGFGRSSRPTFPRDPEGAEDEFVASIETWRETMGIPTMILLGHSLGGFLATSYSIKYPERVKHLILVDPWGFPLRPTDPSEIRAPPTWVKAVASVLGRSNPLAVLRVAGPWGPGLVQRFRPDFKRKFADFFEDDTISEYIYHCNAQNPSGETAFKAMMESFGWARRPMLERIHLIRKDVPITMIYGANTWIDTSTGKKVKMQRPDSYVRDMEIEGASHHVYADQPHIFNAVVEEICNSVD
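Doses – 8.92 µM, single dose · Material – wild-type mouse ABHD4 protein · Replication – single well per compound (singlicate) · Measure – percent inhibition of probe binding, normalized to plate controls · Schedule – 45 min compound pre-incubation plus 60 min probe step, 25 °C · Detection – fluorescence polarization with parallel and perpendicular emission, 525/598 nm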
HTRA1 inhibitor: HTRA1 serine protease inhibitors, primary screen, biochemical, fluorescence polarization, HTS; Q92743; recombinant HTRA1, FP-rhodamine activity-based probe; inhibition, % at 5.96 µM; 340,000 compounds, 0.5% hits; AID 504803, 2011; in the data active = inhibition above about 36%;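 note: 0% = enzyme with DMSO and 100% = wells lacking enzyme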
DDE Tn6 FP inh: inhibitors of Tn6 peptide binding to fibrin DD(E), primary screen, biochemical, fluorescence polarization, human fibrin, Tn6 probe | Fibrin DD(E) TRITC-Tn6 fluorescence polarization displacement | Fibrinogen beta chain (Homo sapiens), P02675 | inhibition, % at 8.3 µM | 370,000 compounds, 0.21% hits;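 active = inhibition above a per-campaign cutoff: mean of compounds within control limits plus 3 SD, cut at about 15% in these data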;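 note: 0% = median of all compound wells on the plate and 100% = blocking peptide control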
DDE Tn7 FP inh: inhibitors of Tn7 peptide binding to fibrin DD(E), primary screen, biochemical, fluorescence polarization, human fibrin, Tn7 probe; Fibrinogen beta chain (Homo sapiens), P02675; FP displacement of FITC-Tn7 peptide from fibrin DD(E); 0% = median of compound wells per plate; inhibition, % at 8.3 µM; 370,000 compounds, 0.13% hits;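 active = inhibition above the mean of compounds falling within the control limits plus 3 SD of them, cut at about 14% in these data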;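 note: 0% = plate median of compound wells and 100% = 10 µM Aha-Tn7 peptide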
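Also added: labelled Tn7 tracer, 0.1 µM; Assay system: human fibrin DD(E) protein; Amount: 2 µM fibrin DD(E); Schedule: 10 min compound pre-incubation, 3 h probe incubation at room temperature; Repeats: one replicate per compound; Read-out basis: percent inhibition; Measured by: fluorescence polarization of the labelled Tn7 tracer.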
HTRA1 inh conf: HTRA1 protease inhibitors, retest, confirmation, biochemical, fluorescence polarization; shares compounds with HTRA1 inhibitor; recombinant HTRA1, FP-rhodamine activity-based probe; inhibition, % at 5.96 µM; 1,600 compounds, 66% hits; AID 540248, 2011;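 active = mean inhibition over three repeats above a set limit taken from the earlier primary screen, cut at about 37% in these data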;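 note: 0% = HTRA1 with DMSO and 100% = wells lacking HTRA1; inhibitors block probe binding so polarization drops and inhibition rises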
BSA probe FL: compounds interfering with TAMRA-BSA probe, counter-screen for TCR-CD3 interaction inhibitor project, biochemical, fluorescence, TAMRA-labeled BSA. shares compounds with TCR CD3 inh. TAMRA-labeled BSA probe fluorescence counterscreen. inhibition, % at 9.4 µM. 1,200 compounds, 10% hits. AID 652035, 2013; in the data active = inhibition above about 23%;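 note: 0% = buffer low control and 100% = reference high control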
TCR-CD3 conf: TCR-CD3 interaction inhibitors, retest, confirmation, biochemical, fluorescence, TAMRA-labeled TCR probe | shares compounds with TCR CD3 inh | TAMRA-labeled TCR probe fluorescence binding assay | inhibition, % at 9.4 µM | 1,200 compounds, 48% hits | AID 652036, 2013
ABHD4 confirm: ABHD4 inhibitors, retest, confirmation, biochemical, fluorescence polarization, mouse. 1,800 compounds, 55% hits. inhibition, % at 8.92 µM. shares compounds with ABHD4 inh. purified mABHD4, FP-Rh probe fluorescence polarization;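 active = mean inhibition across replicates above the hit cutoff set in the primary screen, cut at about 30% in these data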;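 note: 0% = wild-type ABHD4 with DMSO and 100% = catalytically dead S159A mutant with DMSO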
* = called active by the depositor; / = no result shown; + = active, no number. This is a sample that favours compounds with a hit; in the whole collection about 1.8% have one here. Cut-off read from the data, not from the text of the source, unless noted: active = inhibition above about 19%; inactive = the rest.

SMILES	TCR CD3 inh	SIAE primary	ABHD4 inh	HTRA1 inhibitor	DDE Tn6 FP inh	DDE Tn7 FP inh	HTRA1 inh conf	others
N#CC1c2ccccc2-n2nncc2CN1C(=O)c1ccc([N+](=O)[O-])o1 (stereo not given)	/	-11	6	/	2	-3	/
N#CC1c2ccccc2-n2nncc2CN1C(=O)c1cccnc1 (stereo not given)	/	1	4	/	-2	-8	/
O=C(CN1C(=O)[C@@H](Cc2c[nH]c3ccccc23)N=C(c2ccccc2)c2ccccc21)NC1CCCCC1	/	2	1	/	2	10	/
Nc1ccc(N=Nc2ccccc2)cc1	-9	2	-1	10	5	1	/
Oc1ccccc1/C=N/NP(=S)(c1ccccc1)c1ccccc1	-4	-15	-36	-31	-14	1	/
Cc1cc(C)cc(N2C(=O)NC(=O)/C(=C\c3cccn3-c3ccccc3)C2=O)c1	2	-4	-4	2	-4	-7	/
O=C1CC[C@@]2(O)[C@H]3Cc4ccc(O)c5c4[C@@]2(CCN3CC2CC2)C1O5 (stereo not given in full)	-10	2	1	/	-3	1	/
CC[C@H](C)/C=C(C)/C=C/C1=CC2=C(Cl)C(=O)[C@](C)(OC(C)=O)C(=O)C2=CO1	/	/	/	70*	/	/	/
CC(C)C(CN1CCC(C)(c2cccc(O)c2)[C@@H](C)C1)NC(=O)C1Cc2ccc(O)cc2CN1 (stereo not given in full)	1	1	-2	/	-1	0	/
COc1ccc(-n2c(/C=C/c3ccc(O)c(OC)c3)nc3ccccc3c2=O)cc1	-4	8	1	-8	-10	-5	/
O=C(CN1C(=O)[C@@H](Cc2ccccc2)N=C(c2ccccc2)c2ccccc21)NC1CCCCC1	/	-8	-2	/	-2	-5	/
N#CCC[C@H]1CC[C@]2(CCCN(Cc3ccccn3)C2)O1	/	4	4	/	3	1	/
Oc1ccc(/C=N/NP(=S)(c2ccccc2)c2ccccc2)c(O)c1O	6	-1	28	75*	3	6	85*
Oc1ccc(/C=N/NP(=S)(c2ccccc2)c2ccccc2)cc1O	-2	-9	24	58*	4	9	62*
CC(C)C(NC(=O)OCc1ccccc1)P(=O)(Oc1ccccc1)Oc1ccccc1 (stereo not given)	/	6	1	/	8	4	/
CC[n+]1c(/C=C/C=C/c2ccc(N(C)C)cc2)sc2ccccc21	-53	-81	-98	-43	73*	-2	/
O=C1NC(=O)N(Cc2ccc(F)cc2)C(=O)/C1=C\c1ccc([N+](=O)[O-])s1	-45	-45	-65	43*	-7	3	/
O=C(O)c1cccc2c1NC(C(=O)O)C1CC(Sc3ccccc3[N+](=O)[O-])C(Cl)C21 (stereo not given)	37*	61*	82*	93*	-3	-2	60*
CC(C)C[C@H]1C(=O)N2CCCC2[C@]2(O)O[C@](NC(=O)[C@@H]3C=C4c5cccc6[nH]cc(c56)CC4N(C)C3)(C(C)C)C(=O)N12 (stereo not given in full)	/	/	/	45*	/	/	/
CN1C(=O)/C(=C/c2cccn2-c2ccc3ccccc3c2)C(=O)NC1=S	-6	11	65*	60*	1	-1	12	ABHD4 confirm=3
CCOc1ccccc1-n1c(O)c(C=Nc2ccc(N(CC)CC)cc2)c(=O)[nH]c1=O	24*	11	67*	58*	13	1	4	BSA probe FL=2;TCR-CD3 conf=1;ABHD4 confirm=13
CN(C)[C@@H]1C(=O)C(C(N)=O)=C(O)[C@@]2(O)C(=O)C3=C(O)c4c(O)ccc(Cl)c4[C@@](C)(O)[C@H]3C[C@@H]12	11	9	57*	40*	1	-1	15	ABHD4 confirm=8
O=C(COC(=O)Cc1ccccc1)NC12CC3CC(CC(C3)C1)C2	-5	-4	2	-4	-4	-3	/
CN1c2ccc(Br)cc2[C@H]2NCC[C@H]2[C@H]1CO	/	-5	2	/	6	5	/
COc1cccc(-n2c(/C=C/c3ccc(O)c(O)c3)nc3ccccc3c2=O)c1	14	-3	21	58*	8	1	47*
SMILES	TCR CD3 inh	SIAE primary	ABHD4 inh	HTRA1 inhibitor	DDE Tn6 FP inh	DDE Tn7 FP inh	HTRA1 inh conf	others
COc1ccccc1CCNCc1cc2c(cc1[N+](=O)[O-])OCO2	4	7	14	42*	-2	3	10
Cn1ccnc1P(=S)(c1nccn1C)c1nccn1C	2	0	3	71*	3	-3	106*
Cc1ccccc1CCC[C@H](CC1CCCCC1)CN(C)C(=O)Oc1ccccc1	/	1	13	/	4	5	/
O=C(N/N=C/c1c(O)n(-c2cccc3ccccc23)c(=O)[nH]c1=O)c1ccncc1	22*	-1	0	6	4	0	/	BSA probe FL=-6;TCR-CD3 conf=10
O=C(COC(=O)Cc1ccccc1)NC(=O)NC1CCCCC1	8	3	2	36*	1	-6	38*
NCCc1cc(O)c(O)cc1O	170*	91*	45*	73*	10	5	48*	BSA probe FL=+;TCR-CD3 conf=+;ABHD4 confirm=92*
CN(C)[C@@H]1C(=O)C(C(N)=O)=C(O)[C@@]2(O)C(=O)C3=C(O)c4c(O)cccc4[C@@](C)(O)[C@H]3[C@H](O)[C@@H]12	45*	10	63*	51*	1	-5	23	BSA probe FL=6;TCR-CD3 conf=27*
CCOC(=O)[C@]12Cc3ccccc3[C@H]1N(C)C(=O)c1cc(OC)ccc12	2	4	5	/	6	8	/

Compound activity deposited in PubChem BioAssay by The Scripps Research Institute Molecular Screening Center.
